Test results as given in ChEMBL document CHEMBL1131023, “Identification of a dihydropyridine as a potent alpha1a adrenoceptor-selective antagonist that inhibits phenylephrine-induced contraction of the human prostate” (J Med Chem, 1998).

Tests used:
[1] = biological target: T1, Alpha-1D adrenergic receptor (Homo sapiens, UniProt P25100); assay: Binding affinity determined by displacement of [3H]prazosin from alpha-1D adrenergic receptor
T1 sequence (P25100 whole entry): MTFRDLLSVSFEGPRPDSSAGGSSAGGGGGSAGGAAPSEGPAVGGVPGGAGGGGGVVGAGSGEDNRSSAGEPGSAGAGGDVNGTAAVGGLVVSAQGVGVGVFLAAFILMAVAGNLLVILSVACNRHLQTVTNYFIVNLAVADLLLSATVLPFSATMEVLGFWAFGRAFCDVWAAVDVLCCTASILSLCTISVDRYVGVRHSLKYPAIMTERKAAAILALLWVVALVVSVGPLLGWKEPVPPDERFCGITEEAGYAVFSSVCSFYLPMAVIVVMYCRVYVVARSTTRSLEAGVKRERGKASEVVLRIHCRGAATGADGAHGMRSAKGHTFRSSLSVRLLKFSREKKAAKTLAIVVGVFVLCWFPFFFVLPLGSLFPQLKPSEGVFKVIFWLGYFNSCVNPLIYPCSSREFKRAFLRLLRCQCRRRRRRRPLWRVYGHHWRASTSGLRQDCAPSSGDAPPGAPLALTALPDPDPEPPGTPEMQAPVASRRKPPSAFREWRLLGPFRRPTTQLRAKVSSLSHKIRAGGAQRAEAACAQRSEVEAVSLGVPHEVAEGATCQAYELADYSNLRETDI
Outline: (§1)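 Radioligand displacement binding at the cloned receptor, incubated for 30 min.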

[2] = biological target: T2, Alpha-2A adrenergic receptor (Homo sapiens, UniProt P08913); assay: Binding affinity determined by displacement of [3H]rauwolscine from alpha-2A adrenergic receptor; outline: as §1
T2 sequence (P08913 whole entry): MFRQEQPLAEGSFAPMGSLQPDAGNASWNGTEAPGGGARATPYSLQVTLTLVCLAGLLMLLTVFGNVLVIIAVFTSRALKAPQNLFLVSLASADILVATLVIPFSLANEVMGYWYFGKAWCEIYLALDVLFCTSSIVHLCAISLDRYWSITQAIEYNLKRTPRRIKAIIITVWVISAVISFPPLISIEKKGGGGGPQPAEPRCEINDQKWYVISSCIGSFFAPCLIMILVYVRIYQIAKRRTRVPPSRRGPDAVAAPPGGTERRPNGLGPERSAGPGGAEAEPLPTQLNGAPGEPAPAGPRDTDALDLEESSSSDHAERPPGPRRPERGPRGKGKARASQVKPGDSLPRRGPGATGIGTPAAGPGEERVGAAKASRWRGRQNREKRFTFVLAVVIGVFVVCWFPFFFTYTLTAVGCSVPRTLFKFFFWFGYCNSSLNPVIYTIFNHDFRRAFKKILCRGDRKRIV

[3] = biological target: T3, Alpha-1A adrenergic receptor (Homo sapiens, UniProt P35348); assay: Binding affinity determined by displacement of [3H]prazosin from alpha-1A adrenergic receptor
T3 sequence (P35348 whole entry): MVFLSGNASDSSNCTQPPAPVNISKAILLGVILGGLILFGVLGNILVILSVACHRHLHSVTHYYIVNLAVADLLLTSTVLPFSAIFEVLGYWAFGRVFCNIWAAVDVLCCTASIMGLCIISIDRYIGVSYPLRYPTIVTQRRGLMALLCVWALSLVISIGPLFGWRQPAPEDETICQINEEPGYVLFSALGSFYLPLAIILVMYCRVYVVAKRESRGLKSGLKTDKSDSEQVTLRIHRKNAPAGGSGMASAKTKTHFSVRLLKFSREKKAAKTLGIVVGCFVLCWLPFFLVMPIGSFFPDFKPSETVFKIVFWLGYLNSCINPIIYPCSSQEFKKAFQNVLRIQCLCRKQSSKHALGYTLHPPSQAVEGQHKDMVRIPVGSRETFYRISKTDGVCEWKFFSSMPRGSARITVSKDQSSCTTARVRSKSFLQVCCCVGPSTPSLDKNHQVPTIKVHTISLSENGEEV

[4] = biological target: T4, Alpha-2B adrenergic receptor (Homo sapiens, UniProt P18089); assay: Binding affinity determined by displacement of [3H]rauwolscine from alpha-2B adrenergic receptor
T4 sequence (P18089 whole entry): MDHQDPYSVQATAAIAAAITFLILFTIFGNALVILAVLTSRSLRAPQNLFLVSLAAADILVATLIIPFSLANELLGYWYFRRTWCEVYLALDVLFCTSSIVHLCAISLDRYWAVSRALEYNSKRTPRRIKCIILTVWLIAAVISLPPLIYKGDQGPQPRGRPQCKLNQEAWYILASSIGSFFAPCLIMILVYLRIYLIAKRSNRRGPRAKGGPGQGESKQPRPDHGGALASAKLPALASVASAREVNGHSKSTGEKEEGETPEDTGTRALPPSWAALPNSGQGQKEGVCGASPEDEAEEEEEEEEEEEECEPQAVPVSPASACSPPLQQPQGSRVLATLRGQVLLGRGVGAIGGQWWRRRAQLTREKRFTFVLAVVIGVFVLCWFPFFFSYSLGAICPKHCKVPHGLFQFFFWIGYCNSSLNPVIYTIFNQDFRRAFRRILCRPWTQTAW

[5] = biological target: T5, Alpha-1B adrenergic receptor (Homo sapiens, UniProt P35368); assay: Binding affinity determined by displacement of [3H]prazosin from alpha-1B adrenergic receptor
T5 sequence (P35368 whole entry): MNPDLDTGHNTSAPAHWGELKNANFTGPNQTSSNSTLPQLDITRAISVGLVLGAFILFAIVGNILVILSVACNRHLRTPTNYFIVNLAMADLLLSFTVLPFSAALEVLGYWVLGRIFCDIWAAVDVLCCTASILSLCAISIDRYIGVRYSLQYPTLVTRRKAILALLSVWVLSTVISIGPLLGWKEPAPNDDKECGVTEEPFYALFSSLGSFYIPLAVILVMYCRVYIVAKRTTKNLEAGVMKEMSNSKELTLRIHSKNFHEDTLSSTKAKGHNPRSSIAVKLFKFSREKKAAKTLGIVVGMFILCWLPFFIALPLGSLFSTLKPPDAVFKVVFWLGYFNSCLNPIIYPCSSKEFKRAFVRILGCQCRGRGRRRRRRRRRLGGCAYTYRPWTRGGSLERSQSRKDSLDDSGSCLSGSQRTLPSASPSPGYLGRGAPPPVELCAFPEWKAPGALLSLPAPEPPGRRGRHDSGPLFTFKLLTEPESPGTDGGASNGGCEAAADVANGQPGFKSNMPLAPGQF

[6] = biological target: T6, Alpha-2C adrenergic receptor (Homo sapiens, UniProt P18825); assay: Binding affinity assayed by displacement of [3H]rauwolscine from human alpha-2C adrenergic receptor; outline: as §1
T6 sequence (P18825 whole entry): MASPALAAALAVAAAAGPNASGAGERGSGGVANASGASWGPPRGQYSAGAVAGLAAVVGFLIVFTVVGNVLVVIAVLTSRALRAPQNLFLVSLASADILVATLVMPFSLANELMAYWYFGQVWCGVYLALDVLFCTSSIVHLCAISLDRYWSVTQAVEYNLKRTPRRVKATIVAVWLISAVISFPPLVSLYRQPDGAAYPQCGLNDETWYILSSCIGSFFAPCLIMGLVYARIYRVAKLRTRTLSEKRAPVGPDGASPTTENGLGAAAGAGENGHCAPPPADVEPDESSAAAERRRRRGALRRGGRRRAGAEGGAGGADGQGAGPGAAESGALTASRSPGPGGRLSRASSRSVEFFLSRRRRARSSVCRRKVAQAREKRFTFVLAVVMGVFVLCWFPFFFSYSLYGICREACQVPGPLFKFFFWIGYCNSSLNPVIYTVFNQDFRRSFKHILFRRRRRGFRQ

[7] = biological target: Voltage-gated L-type calcium channel (Rattus norvegicus, UniProt P22002+Q02485+P27732); assay: Binding affinity at the L-type [Ca2+] channel from rat brain homogenate by [3H]nitrendipine displacement.; assay type: tissue-based

Ki [1] | Ki [2] | Ki [3] | Ki [4] | Ki [5] | Ki [6] | Log Ki [7] | Structure (SMILES)
331 nM | 646 nM | 14.8 nM | 372 nM | 135 nM | 282 nM | < -6 | CO/C(O)=C1\C(C)=NC(C)=C(C(=O)NCCCCN2CCC(c3ccccc3)(c3ccccc3)CC2)C1c1ccc([N+](=O)[O-])cc1 (stereo not drawn)
1150 nM | 501 nM | 8.71 nM | 204 nM | 1170 nM | 724 nM | < -6 | CC1=C(C(N)=O)C(c2ccc3c(c2)OCO3)C(C(=O)NCCCN2CCC(c3ccccc3)(c3ccccc3)CC2)=C(C)N1 (stereo not drawn)
316 nM | 1290 nM | 1.38 nM | 912 nM | 269 nM | 417 nM | < -6 | CO/C(O)=C1\C(C)=NC(C)=C(C(=O)NCCCN2CCC(c3ccccc3)(c3ccccc3)CC2)C1c1ccc(C)cc1 (stereo not drawn)
324 nM | 912 nM | 1.86 nM | 1260 nM | 115 nM | 158 nM | < -6 | CO/C(O)=C1\C(C)=NC(C)=C(C(=O)NCCCN2CCC(c3ccccc3)(c3ccccc3)CC2)C1c1ccc(Cl)c(Cl)c1 (stereo not drawn)
457 nM | 955 nM | 8.91 nM | 380 nM | 380 nM | 407 nM | < -6 | CC(=O)C1=C(C)NC(C)=C(C(=O)NCCCN2CCC(c3ccccc3)(c3ccccc3)CC2)C1c1ccc2c(c1)OCO2 (stereo not drawn)
66.1 nM | 275 nM | 0.229 nM | 219 nM | 13.5 nM | 81.3 nM | < -6 | CO/C(O)=C1\C(C)=NC(C)=C(C(=O)NCCCN2CCC(c3ccccc3)CC2)C1c1ccc([N+](=O)[O-])cc1 (stereo not drawn)
302 nM | 1120 nM | 1.12 nM | 871 nM | 224 nM | 575 nM | < -6 | CO/C(O)=C1\C(C)=NC(C)=C(C(=O)NCCCN2CCC(c3ccccc3)(c3ccccc3)CC2)C1c1ccc2c(c1)OCO2 (stereo not drawn)
741 nM | 1580 nM | 36.3 nM | 891 nM | 138 nM | 631 nM | -6.43 | CO/C(O)=C1\C(C)=NC(C)=C(C(=O)NCCCN2CCC(c3ccccc3)(c3ccccc3)CC2)C1c1ccc2ccccc2c1 (stereo not drawn)

Structure (SMILES) | Ki [1] | Ki [2] | Ki [3] | Ki [4] | Ki [5] | Ki [6] | Log Ki [7]
CC1=C(C#N)C(c2ccc([N+](=O)[O-])cc2)C(C(=O)NCCCN2CCC(c3ccccc3)(c3ccccc3)CC2)=C(C)N1 (stereo not drawn) | 437 nM | 631 nM | 56.2 nM | 832 nM | 166 nM | 479 nM | < -6
